Measured values published in ChEMBL document CHEMBL4184148 (Bioorg Med Chem Lett, 2017).

How the values were obtained:
[1] = molecular target: Tyrosine-protein kinase Fgr (Homo sapiens) (UniProt P09769); assay: Binding affinity to wild-type human partial length FGR (L233 to T529 residues) expressed in Escherichia coli BL21 at 1 uM by Kinomescan method relative to control
[2] = molecular target: Ephrin type-B receptor 3 (Homo sapiens) (UniProt P54753); assay: Binding affinity to wild-type human partial length EPHB3 (Q599 to T928 residues) expressed in Escherichia coli BL21 at 1 uM by Kinomescan method relative to control
Ephrin type-B receptor 3 (Homo sapiens), sequence (P54753 whole entry, the tested form may be a part): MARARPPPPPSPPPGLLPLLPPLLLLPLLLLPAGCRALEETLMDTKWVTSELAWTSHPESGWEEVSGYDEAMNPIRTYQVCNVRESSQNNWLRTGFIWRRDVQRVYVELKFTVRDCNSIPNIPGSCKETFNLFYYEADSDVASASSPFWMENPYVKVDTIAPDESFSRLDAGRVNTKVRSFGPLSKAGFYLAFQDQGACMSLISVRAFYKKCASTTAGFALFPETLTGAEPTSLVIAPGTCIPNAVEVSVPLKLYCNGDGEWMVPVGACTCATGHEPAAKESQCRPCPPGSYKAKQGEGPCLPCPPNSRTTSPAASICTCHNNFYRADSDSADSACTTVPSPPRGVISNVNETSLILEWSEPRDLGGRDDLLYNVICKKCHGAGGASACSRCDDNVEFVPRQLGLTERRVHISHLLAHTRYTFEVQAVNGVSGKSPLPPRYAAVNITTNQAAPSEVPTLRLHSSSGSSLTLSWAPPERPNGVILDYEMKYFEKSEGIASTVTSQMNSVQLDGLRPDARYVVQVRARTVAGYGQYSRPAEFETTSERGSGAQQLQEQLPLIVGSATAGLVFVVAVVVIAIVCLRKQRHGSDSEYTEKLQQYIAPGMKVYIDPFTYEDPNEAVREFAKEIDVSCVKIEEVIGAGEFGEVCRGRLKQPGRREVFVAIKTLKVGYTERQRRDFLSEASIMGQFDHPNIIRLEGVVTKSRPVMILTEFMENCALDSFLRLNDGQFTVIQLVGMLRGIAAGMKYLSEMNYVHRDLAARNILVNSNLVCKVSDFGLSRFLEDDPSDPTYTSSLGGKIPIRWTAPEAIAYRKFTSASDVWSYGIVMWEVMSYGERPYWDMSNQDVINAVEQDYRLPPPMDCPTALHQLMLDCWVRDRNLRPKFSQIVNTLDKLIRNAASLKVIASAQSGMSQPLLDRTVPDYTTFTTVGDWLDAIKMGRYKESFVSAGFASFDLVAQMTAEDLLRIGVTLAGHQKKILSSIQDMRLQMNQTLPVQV

[3] = molecular target: Mitogen-activated protein kinase kinase kinase kinase 2 (Homo sapiens) (UniProt Q12851); assay: Binding affinity to wild-type human partial length MAP4K2 (M1 to G318 residues) expressed in HEK293 cells at 1 uM by Kinomescan method relative to control; format: cell-based
Mitogen-activated protein kinase kinase kinase kinase 2 (Homo sapiens), sequence (Q12851 whole entry, the tested form may be a part): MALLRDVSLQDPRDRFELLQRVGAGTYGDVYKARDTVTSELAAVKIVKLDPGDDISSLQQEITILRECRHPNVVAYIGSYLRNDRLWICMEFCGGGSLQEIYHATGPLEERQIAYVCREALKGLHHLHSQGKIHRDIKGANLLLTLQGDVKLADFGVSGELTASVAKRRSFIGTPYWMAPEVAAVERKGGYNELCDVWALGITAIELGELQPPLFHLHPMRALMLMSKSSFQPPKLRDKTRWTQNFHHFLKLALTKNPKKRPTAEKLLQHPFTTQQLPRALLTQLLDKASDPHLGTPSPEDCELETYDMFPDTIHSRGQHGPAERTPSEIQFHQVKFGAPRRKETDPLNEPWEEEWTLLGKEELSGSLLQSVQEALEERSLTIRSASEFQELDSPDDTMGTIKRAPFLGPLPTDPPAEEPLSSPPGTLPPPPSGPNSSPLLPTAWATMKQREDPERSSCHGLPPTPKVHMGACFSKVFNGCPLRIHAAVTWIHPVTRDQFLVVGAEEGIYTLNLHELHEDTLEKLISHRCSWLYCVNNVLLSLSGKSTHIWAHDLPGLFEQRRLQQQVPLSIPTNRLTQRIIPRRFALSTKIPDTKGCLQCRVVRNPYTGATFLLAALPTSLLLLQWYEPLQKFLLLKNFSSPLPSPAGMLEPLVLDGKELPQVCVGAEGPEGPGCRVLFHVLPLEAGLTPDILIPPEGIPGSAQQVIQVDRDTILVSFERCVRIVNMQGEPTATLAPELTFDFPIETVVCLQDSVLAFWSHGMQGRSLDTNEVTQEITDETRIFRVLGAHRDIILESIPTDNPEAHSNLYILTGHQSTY

[4] = molecular target: Serine/threonine-protein kinase Nek2 (Homo sapiens) (UniProt P51955); assay: Binding affinity to wild-type human partial length NEK2 (M1 to K309 residues) expressed in Escherichia coli BL21 at 1 uM by Kinomescan method relative to control
[5] = molecular target: Ribosomal protein S6 kinase alpha-6 (Homo sapiens) (UniProt Q9UK32); assay: Binding affinity to wild-type human partial length N-terminal RSK4 kinase domain 1 (M1 to E397 residues) expressed in HEK293 cells at 1 uM by Kinomescan method relative to control; format: cell-based
[6] = molecular target: Cyclin-dependent kinase 17 (Homo sapiens) (UniProt Q00537); assay: Binding affinity to wild-type human full length PCTK2 (M1 to F523 residues) expressed in Escherichia coli BL21 at 1 uM by Kinomescan method relative to control
Summary of the method: (§1)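 Kinome-wide competition binding panel run by an outside provider, with each compound tested at a single concentration. Activity is read against the kinase panel.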

[7] = molecular target: Phosphatidylinositol 4-kinase beta (Homo sapiens) (UniProt Q9UBF8); assay: Binding affinity to wild-type human full length PIK4CB (M1 to M828 residues) expressed in HEK293 cells at 1 uM by Kinomescan method relative to control; format: cell-based; summary of the method: as §1
[8] = molecular target: Receptor-type tyrosine-protein kinase FLT3 (Homo sapiens) (UniProt P36888); assay: Binding affinity to wild-type human partial length autoinhibited FLT3 (H564 to Y969 residues) expressed in HEK293 cells at 1 uM by Kinomescan method relative to control; format: cell-based; design: scale not given: the % may be the effect or the level left
[9] = molecular target: Serine/threonine-protein kinase SIK1 (Homo sapiens) (UniProt P57059); assay: Binding affinity to wild-type human partial length SIK (M1 to Y304 residues) expressed in Escherichia coli BL21 at 1 uM by Kinomescan method relative to control
[10] = system: Epidermal growth factor receptor (Homo sapiens), P00533 [UNDEFINED MUTATION]; assay: Binding affinity to human partial length EGFR L747-S752del/P753S mutant expressed in Escherichia coli BL21 at 1 uM by Kinomescan method relative to control
[11] = molecular target: Death-associated protein kinase 2 (Homo sapiens) (UniProt Q9UIK4); assay: Binding affinity to wild-type human full length DAPK2 (M1 to S370 residues) expressed in Escherichia coli BL21 at 1 uM by Kinomescan method relative to control
Death-associated protein kinase 2 (Homo sapiens), sequence (Q9UIK4 whole entry, looked up, the tested form may be a part): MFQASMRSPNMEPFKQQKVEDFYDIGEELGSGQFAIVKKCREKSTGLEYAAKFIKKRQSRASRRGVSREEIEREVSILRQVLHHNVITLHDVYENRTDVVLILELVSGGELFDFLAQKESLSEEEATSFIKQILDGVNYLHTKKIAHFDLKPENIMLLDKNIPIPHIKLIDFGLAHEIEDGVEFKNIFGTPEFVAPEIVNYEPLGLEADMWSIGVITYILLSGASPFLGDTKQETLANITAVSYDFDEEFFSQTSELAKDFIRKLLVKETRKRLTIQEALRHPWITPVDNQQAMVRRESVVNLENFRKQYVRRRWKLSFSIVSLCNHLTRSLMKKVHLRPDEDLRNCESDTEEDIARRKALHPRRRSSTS
Summary of the method: (§2)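 Run as one kinome-wide competition binding panel with each compound at a single fixed concentration. Results were plotted as a kinome-wide selectivity map.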

[12] = molecular target: NUAK family SNF1-like kinase 1 (Homo sapiens) (UniProt O60285); assay: Binding affinity to wild-type human partial length ARK5 (E25 to I332 residues) expressed in Escherichia coli BL21 at 1 uM by Kinomescan method relative to control; summary of the method: as §1
[13] = molecular target: Cyclin-dependent kinase-like 3 (Homo sapiens) (UniProt Q8IVW4); assay: Binding affinity to wild-type human partial length CDKL3 (M1 to D327 residues) expressed in Escherichia coli BL21 at 1 uM by Kinomescan method relative to control
[14] = molecular target: TGF-beta receptor type-2 (Homo sapiens) (UniProt P37173); assay: Binding affinity to wild-type human partial length TGFBR2 (I218 to K567 residues) expressed in Escherichia coli BL21 at 1 uM by Kinomescan method relative to control
TGF-beta receptor type-2 (Homo sapiens), sequence (P37173 whole entry, the tested form may be a part): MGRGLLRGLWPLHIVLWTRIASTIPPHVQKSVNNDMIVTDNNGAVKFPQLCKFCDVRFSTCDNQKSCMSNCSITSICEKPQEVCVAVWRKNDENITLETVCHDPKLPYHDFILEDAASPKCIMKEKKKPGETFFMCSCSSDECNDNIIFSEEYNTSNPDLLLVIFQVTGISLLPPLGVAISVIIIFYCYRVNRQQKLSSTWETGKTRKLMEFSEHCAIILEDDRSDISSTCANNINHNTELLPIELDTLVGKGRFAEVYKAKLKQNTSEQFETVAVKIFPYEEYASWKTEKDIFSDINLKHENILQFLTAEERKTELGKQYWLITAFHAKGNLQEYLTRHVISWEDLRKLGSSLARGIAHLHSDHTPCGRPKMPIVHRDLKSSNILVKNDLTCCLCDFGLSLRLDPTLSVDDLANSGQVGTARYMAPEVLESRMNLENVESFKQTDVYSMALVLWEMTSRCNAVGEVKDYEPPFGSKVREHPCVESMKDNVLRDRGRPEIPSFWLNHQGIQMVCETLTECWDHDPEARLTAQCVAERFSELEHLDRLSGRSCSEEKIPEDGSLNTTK

[15] = molecular target: Phosphatidylinositol 4-phosphate 3-kinase C2 domain-containing subunit beta (Homo sapiens) (UniProt O00750); assay: Binding affinity to wild-type human partial length PIK3C2B (M1 to L1634 residues) expressed in HEK293 cells at 1 uM by Kinomescan method relative to control; format: cell-based
[16] = molecular target: Serine/threonine-protein kinase WNK2 (Homo sapiens) (UniProt Q9Y3S1); assay: Binding affinity to wild-type human partial length WNK2 (V47 to D482 residues) expressed in HEK293 cells at 1 uM by Kinomescan method relative to control; format: cell-based
HEK293 = assay: Cytotoxicity against human HEK293 cells assessed as reduction in cell viability up to 33.3 uM after 72 hrs by CellTiter-Glo assay relative to control; format: cell-based; settings: hek293, 72 h
Summary of the method: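 Cells were treated across a dose-response range for 72 h, and viability was read by CellTiter-Glo luminescence. Measurements were made in triplicate and reported with standard error.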

[17] = molecular target: High affinity nerve growth factor receptor (Homo sapiens) (UniProt P04629); assay: Binding affinity to wild-type human partial length TRKA (G475 to G790 residues) expressed in HEK293 cells at 1 uM by Kinomescan method relative to control; format: cell-based
[18] = molecular target: cAMP-dependent protein kinase catalytic subunit beta (Homo sapiens) (UniProt P22694); assay: Binding affinity to wild-type human full length PKAC-beta (M1 to F351 residues) expressed in Escherichia coli BL21 at 1 uM by Kinomescan method relative to control; summary of the method: as §1
[19] = system: Mast/stem cell growth factor receptor Kit (Homo sapiens), P10721 [D816V]; assay: Binding affinity to human partial length KIT D816V mutant (I571 to D952 residues) expressed in Escherichia coli BL21 at 1 uM by Kinomescan method relative to control
[20] = molecular target: Serine/threonine-protein kinase Nek11 (Homo sapiens) (UniProt Q8NG66); assay: Binding affinity to wild-type human partial length NEK11 (M1 to E313 residues) expressed in HEK293 cells at 1 uM by Kinomescan method relative to control; format: cell-based
[21] = molecular target: Myosin light chain kinase, smooth muscle (Homo sapiens) (UniProt Q15746); assay: Binding affinity to wild-type human full length MYLK (M854 to E1845 residues) expressed in HEK293 cells at 1 uM by Kinomescan method relative to control; format: cell-based; summary of the method: as §2
Myosin light chain kinase, smooth muscle (Homo sapiens), sequence (Q15746 whole entry, the tested form may be a part): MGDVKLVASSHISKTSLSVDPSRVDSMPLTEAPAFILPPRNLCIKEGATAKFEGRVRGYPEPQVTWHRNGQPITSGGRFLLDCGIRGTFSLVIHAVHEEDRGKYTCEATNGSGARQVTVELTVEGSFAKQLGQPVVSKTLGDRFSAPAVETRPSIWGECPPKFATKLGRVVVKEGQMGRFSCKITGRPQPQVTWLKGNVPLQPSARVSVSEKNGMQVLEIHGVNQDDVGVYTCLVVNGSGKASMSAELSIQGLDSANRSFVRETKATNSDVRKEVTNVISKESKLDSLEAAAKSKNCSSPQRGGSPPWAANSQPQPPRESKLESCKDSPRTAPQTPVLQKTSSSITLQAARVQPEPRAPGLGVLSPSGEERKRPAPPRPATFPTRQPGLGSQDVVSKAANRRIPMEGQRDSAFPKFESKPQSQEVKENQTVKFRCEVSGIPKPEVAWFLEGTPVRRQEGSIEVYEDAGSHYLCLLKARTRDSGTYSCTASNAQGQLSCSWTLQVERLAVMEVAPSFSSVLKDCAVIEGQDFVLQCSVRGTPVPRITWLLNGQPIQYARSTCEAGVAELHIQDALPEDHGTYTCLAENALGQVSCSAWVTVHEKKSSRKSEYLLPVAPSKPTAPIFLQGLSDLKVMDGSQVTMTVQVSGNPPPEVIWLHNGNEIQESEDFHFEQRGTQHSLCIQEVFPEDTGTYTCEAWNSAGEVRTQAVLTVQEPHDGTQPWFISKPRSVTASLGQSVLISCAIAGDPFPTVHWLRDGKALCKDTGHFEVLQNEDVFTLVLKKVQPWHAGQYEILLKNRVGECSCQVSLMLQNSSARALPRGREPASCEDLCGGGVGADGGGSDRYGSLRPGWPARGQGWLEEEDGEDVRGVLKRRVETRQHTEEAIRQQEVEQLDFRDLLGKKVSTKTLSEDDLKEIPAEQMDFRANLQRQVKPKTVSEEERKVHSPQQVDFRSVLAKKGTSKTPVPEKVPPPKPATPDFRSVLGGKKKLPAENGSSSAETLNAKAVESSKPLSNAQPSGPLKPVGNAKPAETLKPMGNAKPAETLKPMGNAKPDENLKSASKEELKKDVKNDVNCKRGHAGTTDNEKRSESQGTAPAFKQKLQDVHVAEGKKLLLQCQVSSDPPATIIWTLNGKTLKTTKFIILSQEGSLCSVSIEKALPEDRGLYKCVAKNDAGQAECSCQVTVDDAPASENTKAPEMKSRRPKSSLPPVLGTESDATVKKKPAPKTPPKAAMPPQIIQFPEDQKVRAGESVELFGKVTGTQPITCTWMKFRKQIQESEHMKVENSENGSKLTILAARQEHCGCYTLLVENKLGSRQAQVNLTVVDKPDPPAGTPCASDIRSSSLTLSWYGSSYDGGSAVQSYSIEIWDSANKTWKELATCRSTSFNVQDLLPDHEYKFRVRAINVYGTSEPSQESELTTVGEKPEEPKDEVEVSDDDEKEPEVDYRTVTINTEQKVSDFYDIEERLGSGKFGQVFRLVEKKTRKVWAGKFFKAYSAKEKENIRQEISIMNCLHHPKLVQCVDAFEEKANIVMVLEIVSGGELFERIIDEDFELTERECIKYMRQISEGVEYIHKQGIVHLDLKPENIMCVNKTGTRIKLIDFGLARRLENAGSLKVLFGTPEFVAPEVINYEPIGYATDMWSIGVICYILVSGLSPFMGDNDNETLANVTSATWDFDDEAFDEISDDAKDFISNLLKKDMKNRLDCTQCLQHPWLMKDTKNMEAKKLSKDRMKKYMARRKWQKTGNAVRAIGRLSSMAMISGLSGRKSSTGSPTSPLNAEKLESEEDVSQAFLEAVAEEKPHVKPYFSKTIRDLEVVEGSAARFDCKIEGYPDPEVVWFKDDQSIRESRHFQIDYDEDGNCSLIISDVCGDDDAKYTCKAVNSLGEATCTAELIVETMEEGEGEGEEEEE

[22] = molecular target: Mitogen-activated protein kinase 6 (Homo sapiens) (UniProt Q16659); assay: Binding affinity to wild-type human partial length ERK3 (M1 to P413 residues) expressed in Escherichia coli BL21 at 1 uM by Kinomescan method relative to control
[23] = molecular target: Cyclin-dependent kinase 4 (Homo sapiens) (UniProt P11802); assay: Binding affinity to wild-type human full length CDK4 (M1 to E303 residues) expressed in HEK293 cells at 1 uM by Kinomescan method relative to control; format: cell-based
Cyclin-dependent kinase 4 (Homo sapiens), sequence (P11802 whole entry, the tested form may be a part): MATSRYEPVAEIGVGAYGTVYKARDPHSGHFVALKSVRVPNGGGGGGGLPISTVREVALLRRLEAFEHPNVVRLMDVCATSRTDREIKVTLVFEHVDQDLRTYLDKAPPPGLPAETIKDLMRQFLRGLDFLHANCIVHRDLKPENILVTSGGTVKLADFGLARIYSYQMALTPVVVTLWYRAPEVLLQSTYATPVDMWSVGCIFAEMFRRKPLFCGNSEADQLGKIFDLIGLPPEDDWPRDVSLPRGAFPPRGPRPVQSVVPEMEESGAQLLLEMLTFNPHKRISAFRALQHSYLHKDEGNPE

[24] = molecular target: Tyrosine-protein kinase ABL1 (Homo sapiens) (UniProt P00519); assay: Binding affinity to wild-type human phosphorylated ABL1 (S229 to K512 residues) expressed in HEK293 cells at 1 uM by Kinomescan method relative to control; format: cell-based

Compound: CCC(=O)Nc1ccc(C(=O)Nc2ccc(Nc3ncc4c(n3)N(C)c3ccc(C)cc3C(=O)N4C)cc2)cc1
- Activity [1]: 96%
- Activity [2]: 88%
- Activity [3]: 97%
- Activity [4]: 100%
- Activity [5]: 74%
- Activity [6]: 100%
- Activity [7]: 88%
- Activity [8]: 85%
- Activity [9]: 81%
- Activity [10]: 87%
- Activity [11]: 91%
- Activity [12]: 85%
- Activity [13]: 95%
- Activity [14]: 100%
- Activity [15]: 79%
- Activity [16]: 94%
- Activity (HEK293): 50%
- Activity [17]: 78%
- Activity [18]: 100%
- Activity [19]: 91%
- Activity [20]: 96%
- Activity [21]: 78%
- Activity [22]: 81%
- Activity [23]: 89%
- Activity [24]: 90%

Compound: C=CC(=O)Nc1ccc(C(=O)Nc2ccc(Nc3ncc4c(n3)N(C)c3ccc(C)cc3C(=O)N4C)cc2)cc1
- Activity [1]: 93%
- Activity [2]: 89%
- Activity [3]: 92%
- Activity [4]: 99%
- Activity [5]: 76%
- Activity [6]: 99%
- Activity [7]: 80%
- Activity [8]: 84%
- Activity [9]: 95%
- Activity [10]: 99%
- Activity [11]: 100%
- Activity [12]: 84%
- Activity [13]: 98%
- Activity [14]: 96%
- Activity [15]: 98%
- Activity [16]: 86%
- Activity (HEK293): 50%
- Activity [17]: 79%
- Activity [18]: 100%
- Activity [19]: 88%
- Activity [20]: 100%
- Activity [21]: 89%
- Activity [22]: 97%
- Activity [23]: 100%
- Activity [24]: 94%
